From ChEMBL document CHEMBL4613300, “Pharmacophore-Based Virtual Screening for Identification of Negative Modulators of GLI1 as Potential Anticancer Agents” (ACS Med Chem Lett, 2020) come the findings set out here.

The subject of one data set is Daoy. The experiment in a line: Antiproliferative activity against human DaOY cells assessed as reduction in cell viability incubated for 72 hrs by trypan blue or crystal violet staining based assay. It is filed as functional.
The subject of the next data set is A-375. Kind of data set: Antiproliferative activity against human A375 cells assessed as reduction in cell viability incubated for 72 hrs by trypan blue or crystal violet staining based assay. The class given is functional.
Data set [1] deals with T1, Zinc finger protein GLI1 (Mus musculus) (UniProt P47806).
T1 sequence (whole entry): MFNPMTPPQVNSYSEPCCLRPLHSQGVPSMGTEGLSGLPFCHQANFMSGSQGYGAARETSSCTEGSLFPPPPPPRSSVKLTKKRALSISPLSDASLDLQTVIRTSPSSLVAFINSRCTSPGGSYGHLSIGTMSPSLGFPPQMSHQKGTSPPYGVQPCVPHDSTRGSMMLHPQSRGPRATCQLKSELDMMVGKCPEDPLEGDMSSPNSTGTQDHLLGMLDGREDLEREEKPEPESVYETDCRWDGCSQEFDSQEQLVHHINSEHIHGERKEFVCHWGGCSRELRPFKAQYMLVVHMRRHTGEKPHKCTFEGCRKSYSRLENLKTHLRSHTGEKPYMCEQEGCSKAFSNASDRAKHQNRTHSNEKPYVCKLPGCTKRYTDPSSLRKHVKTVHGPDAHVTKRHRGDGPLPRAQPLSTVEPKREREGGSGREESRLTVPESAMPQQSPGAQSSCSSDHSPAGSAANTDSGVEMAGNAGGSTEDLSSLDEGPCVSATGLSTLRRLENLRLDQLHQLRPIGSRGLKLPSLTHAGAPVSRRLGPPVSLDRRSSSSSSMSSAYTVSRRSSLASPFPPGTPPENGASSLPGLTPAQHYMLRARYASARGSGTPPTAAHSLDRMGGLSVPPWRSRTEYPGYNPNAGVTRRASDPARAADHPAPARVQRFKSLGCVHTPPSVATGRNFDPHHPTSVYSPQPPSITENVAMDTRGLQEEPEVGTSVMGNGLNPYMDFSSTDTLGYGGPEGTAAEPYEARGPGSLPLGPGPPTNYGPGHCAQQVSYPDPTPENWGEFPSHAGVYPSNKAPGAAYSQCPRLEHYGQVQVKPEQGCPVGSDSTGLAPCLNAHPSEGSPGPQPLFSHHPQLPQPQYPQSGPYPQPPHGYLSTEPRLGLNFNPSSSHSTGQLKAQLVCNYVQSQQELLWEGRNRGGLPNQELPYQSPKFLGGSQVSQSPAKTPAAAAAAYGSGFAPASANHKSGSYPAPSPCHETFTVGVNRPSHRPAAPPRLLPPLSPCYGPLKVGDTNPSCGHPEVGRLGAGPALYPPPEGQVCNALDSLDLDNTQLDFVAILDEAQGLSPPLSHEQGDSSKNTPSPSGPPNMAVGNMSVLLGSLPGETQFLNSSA
The experiment in a line: Inhibition of GLI1 transcriptional activity in HH-responsive mouse NIH3T3 cells assessed as reduction in SAG-induced luciferase activity at 5 uM incubated for 48 hrs by luciferase reporter gene assay relative to control. The class given is cell-based. The method, boiled down:
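HH-responsive NIH3T3 cells carrying a GLI-dependent firefly luciferase reporter with renilla control, treated 48 h with 100 nM SAG plus compound (5 μM). Firefly/renilla ratio normalised to SAG-only cells set at 100%, reported as percent inhibition.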
A general note: In a reporter assay the amount or activity of a reporter protein is the signal.

Data set [2] has as its target T1, Zinc finger protein GLI1 (Mus musculus). The experiment in a line: Inhibition of GLI1 transcriptional activity in HH-responsive mouse NIH3T3 cells assessed as reduction in GLI1 protein expression at 5 uM incubated for 48 hrs in presence of SAG by Western blot analysis. It is filed as cell-based. The method, boiled down:
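Murine NIH3T3 cells given 100 nM SAG plus compound (5 μM) or DMSO for 48 h. Endogenous GLI1 protein measured by Western blot with HSP90 as loading control, band quantified against SAG-treated cells.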

Data set [3] deals with T2, Zinc finger protein GLI1 (Homo sapiens) (UniProt P08151).
T2 sequence (whole entry): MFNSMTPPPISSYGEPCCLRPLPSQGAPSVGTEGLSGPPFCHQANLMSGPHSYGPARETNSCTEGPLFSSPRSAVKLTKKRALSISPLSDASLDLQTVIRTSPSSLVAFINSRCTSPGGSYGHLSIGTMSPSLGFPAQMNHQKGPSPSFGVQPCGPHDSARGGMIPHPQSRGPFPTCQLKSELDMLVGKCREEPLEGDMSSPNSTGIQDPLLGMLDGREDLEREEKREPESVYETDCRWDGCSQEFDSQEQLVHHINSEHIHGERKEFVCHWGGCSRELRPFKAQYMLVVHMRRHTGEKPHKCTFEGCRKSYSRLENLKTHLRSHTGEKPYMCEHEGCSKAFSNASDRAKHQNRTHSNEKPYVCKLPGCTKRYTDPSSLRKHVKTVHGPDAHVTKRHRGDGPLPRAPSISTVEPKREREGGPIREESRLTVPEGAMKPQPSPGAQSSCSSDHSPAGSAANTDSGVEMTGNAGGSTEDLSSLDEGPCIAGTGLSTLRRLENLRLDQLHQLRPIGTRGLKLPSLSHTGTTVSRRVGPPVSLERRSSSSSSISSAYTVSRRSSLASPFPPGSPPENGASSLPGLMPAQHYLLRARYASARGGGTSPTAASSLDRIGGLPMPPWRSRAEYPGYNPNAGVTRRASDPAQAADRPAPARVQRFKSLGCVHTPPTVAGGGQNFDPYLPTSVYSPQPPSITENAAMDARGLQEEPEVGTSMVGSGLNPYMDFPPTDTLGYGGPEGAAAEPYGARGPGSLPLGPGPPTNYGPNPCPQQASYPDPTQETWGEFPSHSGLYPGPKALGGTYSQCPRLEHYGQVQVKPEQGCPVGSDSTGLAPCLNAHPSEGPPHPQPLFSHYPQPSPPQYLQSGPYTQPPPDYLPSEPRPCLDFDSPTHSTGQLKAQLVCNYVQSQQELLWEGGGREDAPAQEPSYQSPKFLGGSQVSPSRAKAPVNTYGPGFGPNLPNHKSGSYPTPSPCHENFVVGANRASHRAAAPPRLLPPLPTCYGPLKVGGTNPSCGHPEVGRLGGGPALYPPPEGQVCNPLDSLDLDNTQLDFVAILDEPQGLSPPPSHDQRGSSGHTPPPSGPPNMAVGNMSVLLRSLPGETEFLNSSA
The experiment in a line: Inhibition of GLI1 transcriptional activity in human A375 cells assessed as downregulation of Cyclin D1 mRNA expression at 5 uM incubated for 48 hrs by qPCR analysis. It is filed as cell-based. As to conditions: A-375. The procedure, abridged: (§1)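 A375 cells treated with compound (5 μM) or DMSO for 48 h. mRNA measured by qPCR as gene/(mean of HPRT and EIF2α) ratio, DMSO control set to 1. Mean ± SD.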
In general terms: In qPCR the cycle at which signal appears reflects the starting amount.

The target in data set [4] is T2, Zinc finger protein GLI1 (Homo sapiens). The experiment in a line: Inhibition of GLI1 transcriptional activity in human A375 cells assessed as downregulation of PTCH1 mRNA expression at 5 uM incubated for 48 hrs by qPCR analysis. It is filed as cell-based. The note with it: A-375. The method, boiled down: as §1
The target is the same in data set [5]. Kind of data set: Inhibition of GLI1 transcriptional activity in human A375 cells assessed as downregulation of GLI2 mRNA expression at 5 uM incubated for 48 hrs by qPCR analysis. The class given is cell-based. The note with it: A-375. The procedure, abridged: as §1
Data set [6] shares this target. The experiment in a line: Inhibition of GLI1 transcriptional activity in human A375 cells assessed as downregulation of HIP1 mRNA expression at 5 uM incubated for 48 hrs by qPCR analysis. It is filed as cell-based. The note with it: A-375. The method, boiled down: as §1
A further data set concerns MCF-10A. Kind of data set: Cytotoxicity against human MCF10A cells assessed as reduction in cell viability incubated for 72 hrs by trypan blue or crystal violet staining based assay.
The target in data set [7] is T2, Zinc finger protein GLI1 (Homo sapiens). Kind of data set: Inhibition of GLI1 transcriptional activity in human A375 cells assessed as downregulation of GLI1 mRNA expression at 5 uM incubated for 48 hrs by qPCR analysis. The class given is cell-based. The note with it: A-375. The procedure, abridged:
as §1

Where [8] appears, read: Homo sapiens, Daoy, 72 h, read-out: IC50.
Setting [9] is: Homo sapiens, A-375, 72 h, read-out: IC50.

Each structure is given as a SMILES string. Active and inactive are the calls of the source. The calls are words filed in the database; no cut-off is given here.

In general, IC50 refers to the concentration needed to halve the response being measured. The term inhibition denotes the drop in the measured response relative to a control, in per cent. For the compound `CCOC(=O)c1c(-c2ccccc2)csc1NC(NC(=O)c1ccc([N+](=O)[O-])cc1)C(Cl)(Cl)Cl` (stereo unspecified), the figures for the IC50 in the data set with Daoy (setting [8]) and in the data set with A-375 (setting [9]) were 3.1 µM and 5.2 µM, respectively. In addition, the inhibition in data set [1] came out at 74%. Moreover, in data set [2], the inhibition entry is “Active”.
In the same order, the values of `O=C(NC1CCCc2ccccc21)c1cnn2c(C(F)F)cc(C3CC3)nc12` (stereo unspecified) are 7.5 µM, 5 µM, 54% and “Active”.
The like results for `O=C(NC1CCCc2ccccc21)c1cnn2c(C(F)(F)F)cc(-c3ccco3)nc12` (stereo unspecified) were, in that order, 5.7 µM, 0.6 µM, 66% and “Active”.
In the case of `CCOC(=O)c1c(-c2ccccc2)csc1NC(NC(=O)c1ccccc1C)C(Cl)(Cl)Cl` (stereo unspecified), the IC50 entry with Daoy (daoy) and in the data set on A-375 (a-375) was “Not Active” in each case. For the same compound, the inhibition result in data set [2] is “inactive”.
Regarding `CCOC(=O)c1c(-c2ccccc2)csc1NC(NC(=O)c1ccccc1)C(Cl)(Cl)Cl` (stereo unspecified), the inhibition entry in [3], in [4], in [5], in [6], in [7] and in data set [2] was “Active” each time. For the same compound, the Activity result in the data set on MCF-10A is listed as “Non-Toxic”. For the same compound, the IC50 in the data set on Daoy (setting [8]) came to 0.9 µM; with A-375 (setting [9]), 12 µM. Moreover, the inhibition in [1] was found to be 40%.
As to `O=C(NC1CCCCC1)c1cnn2c(C(F)F)cc(C3CC3)nc12`, the inhibition result in data set [2] is “inactive”.
For `CCOC(=O)c1c(-c2ccccc2)csc1NC(NC(=O)c1ccc(Br)cc1)C(Cl)(Cl)Cl` (stereo unspecified), the concentration for half-maximal inhibition (IC50) with Daoy (setting [8]) is 3.4 µM; in the data set on A-375 (setting [9]) it was 2 µM. The inhibition in data set [1] came out at 78%. The inhibition result in data set [2] is “Active”.
Regarding `Cc1cc(C(F)F)n2ncc(C(=O)NC3CC(C)(C)Oc4ccccc43)c2n1` (stereo unspecified), the IC50 entry with Daoy (daoy) and in the data set on A-375 (a-375) was “Not Active” in each case. Further, in data set [1], the inhibition is 0%. For the same compound, the inhibition entry in data set [2] was “inactive”.
As for `O=C(NCCc1ccccc1)c1cnn2c(C(F)F)cc(C3CC3)nc12`, in data set [2], the inhibition result is “inactive”.
With `O=C(c1cnn2c(C(F)F)cc(C3CC3)nc12)N(Cc1ccccc1)Cc1ccccc1`, the inhibition entry in data set [2] is “inactive”.
As to `CCOC(=O)c1c(-c2ccccc2)csc1NC(NC(=O)c1ccco1)C(Cl)(Cl)Cl` (stereo unspecified), the IC50 in the data set with Daoy (setting [8]) came to 4.3 µM; with A-375 (setting [9]) it was 2.7 µM. For the same compound, the inhibition in data set [1] was found to be 51%. The inhibition result in data set [2] was “Active”.
Consider `O=C(NC1CCOc2ccccc21)c1cnn2c(C(F)F)cc(C3CC3)nc12` (stereo unspecified), for which the IC50 result in the data set with Daoy (daoy) and in the data set on A-375 (a-375) was “Not Active” throughout. The inhibition entry in data set [2] is “inactive”.
As for `CCOC(=O)c1c(-c2ccccc2)csc1NC(NC(=O)c1cccc2ccccc12)C(Cl)(Cl)Cl` (stereo unspecified), the IC50 result in the data set with Daoy (daoy) and in the data set with A-375 (a-375) was “Not Active” throughout. Further, the inhibition in [1] was found to be 7%. The inhibition result in [2] is “inactive”.
For the compound `CCOC(=O)c1c(-c2ccccc2)csc1NC(NC(=O)c1cccc(C)c1)C(Cl)(Cl)Cl` (stereo unspecified), the IC50 result in the data set with Daoy (daoy) and in the data set with A-375 (a-375) was “Not Active” throughout. The inhibition entry in data set [2] was “inactive”.
On to `CCOC(=O)c1c(-c2ccccc2)csc1NC(NC(=O)c1ccc(C)cc1)C(Cl)(Cl)Cl` (stereo unspecified), for which the IC50 result in the data set with Daoy (daoy) and with A-375 (a-375) was “Not Active” each time. Moreover, the inhibition result in data set [2] is “inactive”.
Regarding `CC1(C)CC(NC(=O)c2cnn3c(C(F)F)cc(C4CC4)nc23)c2ccccc2O1` (stereo unspecified), the inhibition entry in data set [3], in data set [4], in [5], in data set [6], in data set [7] and in data set [2] was “Active” in each case. For the same compound, the Activity result with MCF-10A is “Non-Toxic”. Further, the values for the IC50 in the data set on Daoy (setting [8]) and with A-375 (setting [9]) were 2.3 µM and 2.2 µM, respectively. Besides, the inhibition in data set [1] is 40%.
For the compound `COc1c(O)cc2oc3cc(O)c(CC=C(C)C)c(O)c3c(=O)c2c1CC=C(C)C` [MANGOSTIN], the IC50 in the data set on Daoy (setting [8]) amounted to 1.9 µM; with A-375 (setting [9]) it was 2.7 µM. Besides, the inhibition in [1] turned out to be 43%. Besides, the inhibition entry in data set [2] is “Active”.
In the same order, the values of `CCOC(=O)c1c(-c2ccccc2)csc1NC(NC(C)=O)C(Cl)(Cl)Cl` (stereo unspecified) are 2.8 µM, 5.1 µM, 38% and “inactive”.
The like results for `CCOC(=O)c1c(-c2ccccc2)csc1NC(NC(=O)c1cccc(Cl)c1)C(Cl)(Cl)Cl` (stereo unspecified) were, in that order, 5.5 µM, 6.1 µM, 81% and “Active”.
As for `O=C(NCc1ccc2c(c1)OCO2)c1cnn2c(C(F)F)cc(C3CC3)nc12`, in data set [2], the inhibition result is “inactive”.
